Results on five molecules are retold here after article PMC8821119 (Clinical breast cancer, 2021).

Molecules are shown by their SMILES. “And” between values parts separate entries of the source, which are not always exact repeats. Equal entries are not always repeated.

One data set concerns plasma protein. To be noted: cited from earlier work.
A further data set is described as follows: clinical. Particulars: human, in vivo.
A further data set has as its system T47D:PKCα cells. Briefly: Secondary mammosphere formation assay. It is filed as cell-based. To be noted: 7 days. In short, it runs like this: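 T47D cells electroporated with a PKCα plasmid; G418-resistant clone F2 was chosen for PKCα overexpression on Western blot and STR-authenticated as T47D. Secondary mammosphere cultures were treated with test compound (30 nM), alone or with a γ-secretase inhibitor (5 μM), at pilot-chosen concentrations. Mammospheres counted after 7 days; 3 independent experiments, mean ± standard deviation.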

The test system of a further data set is Notch1 cleavage. Particulars: cited from earlier work.
Data set [1] deals with patients with ER+ metastatic breast cancer. Details: species or system human. To be noted: in vivo.
In data set [2] the test system is ER+ metastatic breast cancer. The data set is described as follows: Phase Ib trial: clinical response. Format: in vivo, human. To be noted: RO4929097 with exemestane.
For data set [3], the system named is HER2-enriched breast cancer. Particulars: cited from earlier work.
The subject of data set [4] is PKCα-overexpressing, Notch4-positive ER+ cells. Particulars: reverses endocrine resistance; cited from earlier work.
In data set [5] the test system is early stage ERα+ breast cancer patients. Particulars: short-term MK0752 added to letrozole or tamoxifen, neo-adjuvant; cited from earlier work.

What is called AUC(0-t) is exposure summed from dosing to a finite time, without extrapolation to infinity. High values mean more exposure, low ones less exposure. As usually defined, the Cmax is the highest concentration seen after dosing. What is called Tmax is the time from dosing to the highest level. A word on the half-life: it is the time needed for the level to fall by half in the phase considered. A lower half-life goes with rapid decline. Usually IC50 stands for the concentration that gives 50% inhibition. As for `CC(C)(C(=O)NCC(F)(F)C(F)(F)F)C(=O)N[C@@H]1C(=O)Nc2ccccc2-c2ccccc21` [RO4929097], in the data set with plasma protein, the Plasma protein binding result is listed as “highly plasma protein-bound”. In “clinical”, the “Drug levels six days after dosing” value was “nearly unquantifiable levels”. Also, in the data set “clinical” (po, 20 mg), the AUC(0-t) came to 4550 ng·h/mL, the “Clearance mean (±st dev)” value is 2.3 (±1.5) L/hr, the maximum concentration (Cmax) is 266 ng/mL and the time of peak concentration (Tmax) is 3 h. This molecule gave a half-life in the data set “clinical” (po, 20 mg) of 26 h. In “clinical” (po, 30 mg), the AUC(0-t) was 7710 ng·h/mL, the “Clearance mean (±st dev)” value is 2.1 (±0.3) L/hr, the Cmax came to 1050 ng/mL and the time to peak (Tmax) stood at 0.5 h. For the same molecule, in “clinical” (po, 30 mg), the half-life is 20.7 h. In addition, in the data set “clinical” (po, 45 mg), the AUC(0-t) turned out to be 10400 ng·h/mL, the “Clearance mean (±st dev)” value is given as 2.8 (±2.2) L/hr, the Cmax amounted to 1110 ng/mL and the “Tmax mean (range)” value is 1.5 (1–2) hr. In “clinical” (po, 45 mg), this molecule had a half-life of 23.1 h. Also, in “clinical” (po, 90 mg), the AUC(0-t) was found to be 21100 ng·h/mL, the “Clearance mean (±st dev)” value came to 2.8 L/h, the peak level (Cmax) was 2080 ng/mL and the time to peak (Tmax) is 4.3 h. The molecule also had a half-life in the data set “clinical” (po, 90 mg) of 13.6 h. Also, in “clinical” (po, 140 mg), the AUC(0-t) worked out at 19700 ng·h/mL, the “Clearance mean (±st dev)” value was 2.6 (±0.2) L/hr, the Cmax turned out to be 1330 ng/mL and the half-life was 33.4 h. In addition, the Mammosphere numbers result with T47D:PKCα cells (RO4929097 alone (5 μM)) is “significantly decreased mammosphere numbers”. For the same molecule, the “IC50s observed by the authors earlier” value in the data set with Notch1 cleavage was “nanomolar range”. In addition, the IC50 in the data set on Notch1 cleavage (read-out: in vitro IC50 in cell-based assays for Notch1 cleavage) was 5 nM. Also, the “Dose-Limiting Toxicity (DLT) observed” value in [1] is recorded as “Rash”. Further, in data set [2], the “Complete responses (CR)” value is listed as “No complete responses”, the “Patients with stable disease for ≥ 6 months” value is on record as “Twenty” and the “Total clinical benefit rate (CR+PR+SD ≥ 6 months)” value worked out at 20%. For the same molecule, in data set [2] (14 evaluable patients), the “Partial response (PR), number of patients” value was “one”; the “Progressive disease, number of patients” value is 7 and 6; the “Stable disease (SD), number of patients” value was 6 and 7. For the same molecule, the “Estimated overall survival (OS) at 6 months” value in data set [2] (interval 60–100%) is 79%.
In the case of `O=S1(=O)N[C@@]2(CN1CC(F)(F)F)[C@@H]1CC[C@H]2Cc2ccc(/C=C/CN3CCC(C(F)(F)F)CC3)cc2C1` [MRK003], the “Effect on tumor volume” value in data set [3] (MRK003 alone) is “virtually no effect on tumor volume”. Moreover, in data set [3] (MRK003 in combination with trastuzumab), the Tumor recurrence result was “abrogated tumor recurrence”. Further, the “Tumor response and toxicity” value in [4] is “causes tumor regression without significant toxicity”.
Turning to `C[C@]12CC[C@@H]3c4ccc(O)cc4C[C@@H](CCCCCCCCC[S+]([O-])CCCC(F)(F)C(F)(F)F)[C@H]3[C@@H]1CC[C@@H]2O` (some centres unmarked) [fulvestrant, reference compound], in the data set with T47D:PKCα cells (fulvestrant alone (30 nM)), the “Mammosphere sensitivity to single agent” value was “partially sensitive”.
With `O=C(O)CC[C@H]1CC[C@@](c2cc(F)ccc2F)(S(=O)(=O)c2ccc(Cl)cc2)CC1` [MK0752], in data set [5], the “Ki67 expression in tumors” value is recorded as “significantly affected Ki67 expression” and the Toxicity entry was “no significant toxicity”.
With `C=C1C[C@@H]2[C@H](CC[C@]3(C)C(=O)CC[C@@H]23)[C@@]2(C)C=CC(=O)C=C12` [exemestane, reference compound], in the data set on plasma protein, the Protein-bound is 90%.
